Assay results as given in ChEMBL document CHEMBL4052674, “Discovery of novel quinazoline-2,4(1H,3H)-dione derivatives as potent PARP-2 selective inhibitors” (Bioorg Med Chem, 2017).

What was measured:
[1] = target: Poly [ADP-ribose] polymerase 2 (Homo sapiens, UniProt Q9UGN5); experiment: Inhibition of recombinant human PARP-2 expressed in Escherichia coli BL21 (DE3) using sheared DNA as substrate in presence of biotinylated NAD after 1 hr by ELISA
Homo sapiens = species: Homo sapiens; experiment: Selectivity index, ratio of IC50 for recombinant human PARP-1 expressed in Escherichia coli BL21 (DE3) to IC50 for recombinant human PARP-2 expressed in Escherichia coli BL21 (DE3)
In short: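 Human recombinant PARP-1 and PARP-2, expressed from plasmid and purified, were tested for inhibition of enzyme activity by ELISA and by chemical quantitation of NAD⁺. IC50 for each isoform was averaged from two or three independent experiments. The selectivity value is the ratio of the PARP-1 IC50 to the PARP-2 IC50.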

[2] = target: Poly [ADP-ribose] polymerase 1 (Homo sapiens, UniProt P09874); experiment: Inhibition of recombinant human PARP-1 expressed in Escherichia coli BL21 (DE3) using sheared DNA as substrate in presence of biotinylated NAD after 1 hr by ELISA
Sequence of Poly [ADP-ribose] polymerase 1 (P09874 whole entry): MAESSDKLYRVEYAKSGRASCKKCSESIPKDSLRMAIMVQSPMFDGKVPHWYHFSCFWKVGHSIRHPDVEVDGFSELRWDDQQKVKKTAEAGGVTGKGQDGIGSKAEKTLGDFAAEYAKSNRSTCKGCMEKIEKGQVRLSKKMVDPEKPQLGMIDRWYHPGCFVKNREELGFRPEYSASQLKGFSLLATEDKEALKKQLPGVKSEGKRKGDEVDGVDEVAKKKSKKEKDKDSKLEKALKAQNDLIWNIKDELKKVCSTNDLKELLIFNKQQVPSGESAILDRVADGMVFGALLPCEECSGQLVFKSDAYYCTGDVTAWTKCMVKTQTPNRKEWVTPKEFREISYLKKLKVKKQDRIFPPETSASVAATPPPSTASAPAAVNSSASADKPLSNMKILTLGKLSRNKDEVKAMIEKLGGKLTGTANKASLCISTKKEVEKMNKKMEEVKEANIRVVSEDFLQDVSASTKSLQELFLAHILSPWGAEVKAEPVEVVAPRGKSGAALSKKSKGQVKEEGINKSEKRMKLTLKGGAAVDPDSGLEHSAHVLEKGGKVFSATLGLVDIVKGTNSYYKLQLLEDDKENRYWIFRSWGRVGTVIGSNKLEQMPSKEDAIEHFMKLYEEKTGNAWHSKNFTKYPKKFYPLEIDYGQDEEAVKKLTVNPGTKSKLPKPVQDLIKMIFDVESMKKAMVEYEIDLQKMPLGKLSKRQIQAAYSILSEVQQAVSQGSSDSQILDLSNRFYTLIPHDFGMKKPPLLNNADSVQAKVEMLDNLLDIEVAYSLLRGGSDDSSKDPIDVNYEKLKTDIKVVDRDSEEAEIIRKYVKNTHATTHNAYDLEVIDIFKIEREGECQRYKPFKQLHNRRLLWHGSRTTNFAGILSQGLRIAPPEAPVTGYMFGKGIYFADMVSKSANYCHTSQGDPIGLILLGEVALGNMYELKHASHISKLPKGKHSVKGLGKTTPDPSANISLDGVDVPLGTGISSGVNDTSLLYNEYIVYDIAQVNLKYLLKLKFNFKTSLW

Sequence of Poly [ADP-ribose] polymerase 2 (Q9UGN5 whole entry): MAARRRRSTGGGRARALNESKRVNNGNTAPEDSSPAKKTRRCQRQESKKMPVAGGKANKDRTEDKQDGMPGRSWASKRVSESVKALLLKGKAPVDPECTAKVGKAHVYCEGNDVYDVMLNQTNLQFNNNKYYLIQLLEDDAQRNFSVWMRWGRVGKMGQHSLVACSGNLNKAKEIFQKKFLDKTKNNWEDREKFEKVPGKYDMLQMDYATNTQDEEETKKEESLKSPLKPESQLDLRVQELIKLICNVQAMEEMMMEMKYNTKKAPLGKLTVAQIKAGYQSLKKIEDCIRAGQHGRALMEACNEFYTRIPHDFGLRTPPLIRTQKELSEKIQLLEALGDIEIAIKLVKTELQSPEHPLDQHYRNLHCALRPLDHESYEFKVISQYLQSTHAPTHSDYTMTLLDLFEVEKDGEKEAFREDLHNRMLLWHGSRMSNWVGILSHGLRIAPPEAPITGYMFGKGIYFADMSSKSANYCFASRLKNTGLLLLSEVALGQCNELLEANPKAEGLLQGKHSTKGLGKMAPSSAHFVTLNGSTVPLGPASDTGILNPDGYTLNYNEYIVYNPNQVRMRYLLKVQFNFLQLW

| IC50 [1] [nM] | Ratio IC50 (Homo sapiens) | IC50 [2] [nM] | Compound |
| --- | --- | --- | --- |
| 9.1 | 0.7 | 6.2 | CC(C)(C)OC(=O)N1CC[C@H](C(=O)Nc2cc(Cn3c(=O)[nH]c(=O)c4ccccc43)ccc2Cl)C1 |
| > 100 |  | > 100 | O=C(Nc1cc(Cn2c(=O)[nH]c(=O)c3ccccc32)ccc1[N+](=O)[O-])[C@H]1CCNC1 |
| > 100 |  | > 100 | CC(C)(C)OC(=O)N1CC[C@H](C(=O)Nc2cncc(Cn3c(=O)[nH]c(=O)c4ccccc43)c2)C1 |
| 11.5 | 40.6 | 467 | O=C(Nc1cc(Cn2c(=O)[nH]c(=O)c3ccccc32)cnc1F)[C@H]1CCN(CC(F)(F)F)C1 |
| > 100 |  | > 100 | CC(C)(C)OC(=O)N1CC[C@H](C(=O)Nc2cc(Cn3c(=O)[nH]c(=O)c4ccccc43)ccc2[N+](=O)[O-])C1 |
| 3.6 | 1.6 | 5.7 | O=C(Nc1cc(Cn2c(=O)[nH]c(=O)c3ccccc32)cnc1F)[C@H]1CCN(CC2CC2)C1 |
| 8.6 | 4.6 | 39.8 | CC(C)(C)OC(=O)N1CC[C@H](C(=O)Nc2cc(Cn3c(=O)[nH]c(=O)c4ccccc43)cnc2F)C1 |
| 4.1 | 22.8 | 92.6 | O=C(Nc1cc(Cn2c(=O)[nH]c(=O)c3ccccc32)cnc1F)[C@H]1CCN(c2ccccc2)C1 |
| > 100 |  | > 100 | O=C(Nc1cc(Cn2c(=O)[nH]c(=O)c3ccccc32)ccc1Br)[C@H]1CCNC1 |
| 12.2 | 19 | 232 | CC(C)(C)OC(=O)N1CC[C@H](C(=O)Nc2cc(Cn3c(=O)[nH]c(=O)c4ccccc43)cnc2Cl)C1 |
| 2.9 | 1 | 3.1 | O=C(Nc1cc(Cn2c(=O)[nH]c(=O)c3ccccc32)cnc1F)[C@H]1CCN(CCC(F)(F)F)C1 |
| 68 | 5.1 | 346 | CC(C)(C)OC(=O)N1CC[C@H](C(=O)Nc2cc(Cn3c(=O)[nH]c(=O)c4ccccc43)ccc2Br)C1 |
| 1 | 1.8 | 1.4 | O=C(Nc1cc(Cn2c(=O)[nH]c(=O)c3ccccc32)cnc1F)[C@H]1CCN(CCC2CC2)C1 |
| 220 | 0.04 | 9.9 | O=C(Nc1cncc(Cn2c(=O)[nH]c(=O)c3ccccc32)c1)[C@H]1CCNC1 |
| > 100 |  | > 100 | O=C(Nc1cc(Cn2c(=O)[nH]c(=O)c3ccccc32)ccc1Cl)[C@H]1CCNC1 |
| 11.9 | 6.8 | 81 | O=C(Nc1cc(Cn2c(=O)[nH]c(=O)c3ccccc32)cnc1F)[C@H]1CCN(C2CCC(F)(F)CC2)C1 |
| 5.8 | 10.7 | 62 | O=C(Nc1cc(Cn2c(=O)[nH]c(=O)c3ccccc32)cnc1F)[C@H]1CCN(Cc2ccncc2)C1 |
| > 100 |  | > 100 | CC(C)(C)OC(=O)N1CC[C@H](C(=O)Nc2cc(Cn3c(=O)[nH]c(=O)c4ccccc43)ccc2O)C1 |
| > 100 |  | > 100 | CC(C)(C)OC(=O)N1CC[C@H](C(=O)Nc2cc(Cn3c(=O)[nH]c(=O)c4ccccc43)ccc2N)C1 |
| 4.5 | 12 | 54 | O=C(Nc1cc(Cn2c(=O)[nH]c(=O)c3ccccc32)cnc1F)[C@H]1CCN(C(=O)C2CC2)C1 |
| > 100 |  | > 100 | CC(C)(C)OC(=O)N1CC[C@H](C(=O)Nc2cc(Cn3c(=O)[nH]c(=O)c4ccccc43)cnc2Br)C1 |
| 5.4 | 2.5 | 13.3 | O=C(Nc1cc(Cn2c(=O)[nH]c(=O)c3ccccc32)cnc1F)[C@H]1CCN(Cc2ccccc2)C1 |

| Compound | IC50 [1] [nM] | Ratio IC50 (Homo sapiens) | IC50 [2] [nM] |
| --- | --- | --- | --- |
| O=C(Nc1cc(Cn2c(=O)[nH]c(=O)c3ccccc32)cnc1F)[C@H]1CCNC1 | 80 | 0.18 | 13.7 |
| O=C(Nc1cc(Cn2c(=O)[nH]c(=O)c3ccccc32)cnc1Br)[C@H]1CCNC1 | > 100 |  | > 100 |
| O=C(Nc1cc(Cn2c(=O)[nH]c(=O)c3ccccc32)cnc1Cl)[C@H]1CCNC1 | 40 | 4.4 | 174 |
